Data reported in ChEMBL document CHEMBL1125261, “1-Naphthylpiperazine derivatives as potential atypical antipsychotic agents” (J Med Chem, 1991).
pIC50: −log10 of the molar value. Calls of active or inactive are those of the source. The rule behind the calls is not given here.

Columns and labels:
[1] = target: T1, Serotonin 2 (5-HT2) receptor (Rattus norvegicus, UniProt P30994+P08909+P14842); experiment: Compound was evaluated for its activity by binding to 5-hydroxytryptamine 2 receptor in the rat brain using [3H]ketanserin as radioligand.; format: tissue-based
In short: (§1)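 Frozen male Sprague-Dawley rat brain cut into 20-μm cryostat sections. Incubated in 50 mM Tris pH 7.5 with 1 nM [3H]ketanserin and test drug, room temperature, 30 min; nonspecific binding with 2 μM pipamperone. Washed in ice-cold buffer, exposed to tritium film 6 weeks, read by densitometry.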

[2] = target: Adrenergic receptor alpha; experiment: In vitro binding activity against Alpha receptor in rat brain using [3H]prazosin; format: tissue-based
In short: (§2)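 Whole rat brain minus cerebellum homogenized and washed twice in 50 mM Tris-HCl pH 7.7, resuspended in Tris pH 8.0. Incubated in triplicate with 0.22 nM (final) [3H]prazosin and drug, 25 °C, 30 min. Blank was 50 μM norepinephrine. Filtered through glass fiber and scintillation counted. IC50 from three log concentrations in triplicate.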

D(2) dopamine receptor = D(2) dopamine receptor (Rattus norvegicus, UniProt P61169); experiment: Binding affinity to dopamine receptor D2 in the rat brain using [3H]NPA as radioligand; format: tissue-based
In short: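 Rat brain D2 binding with [3H]NPA as ligand. IC50 taken from dose-response curves over three log concentrations of test compound, each in triplicate.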

Rattus norvegicus [3] = experiment: Compound was evaluated for the inhibition of apomorphine induced stereotypy behavior in rats after sc administration.; format: functional; set-up: unit not given here
In short: (§3)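 Male Sprague-Dawley rats (250–300 g, five per group) given test drug (2 mL/kg) or saline. At 1, 3 and 5 h they received apomorphine 0.75 mg/kg sc in water with 0.1% ascorbic acid. Stereotypy was rated every 10 min up to 50 min. ANOVA then Dunnett's t test over half-log dose multiples; MED was the lowest significant dose.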

[4] = target: T2, 5-hydroxytryptamine receptor 1A (Rattus norvegicus, UniProt P19327); experiment: Binding affinity to 5-hydroxytryptamine 1A receptor in the rat brain using [3H]8-hydroxy-2-(di-n-propylamine)tetralin as radioligand.; format: tissue-based
T2 sequence (P19327 whole entry): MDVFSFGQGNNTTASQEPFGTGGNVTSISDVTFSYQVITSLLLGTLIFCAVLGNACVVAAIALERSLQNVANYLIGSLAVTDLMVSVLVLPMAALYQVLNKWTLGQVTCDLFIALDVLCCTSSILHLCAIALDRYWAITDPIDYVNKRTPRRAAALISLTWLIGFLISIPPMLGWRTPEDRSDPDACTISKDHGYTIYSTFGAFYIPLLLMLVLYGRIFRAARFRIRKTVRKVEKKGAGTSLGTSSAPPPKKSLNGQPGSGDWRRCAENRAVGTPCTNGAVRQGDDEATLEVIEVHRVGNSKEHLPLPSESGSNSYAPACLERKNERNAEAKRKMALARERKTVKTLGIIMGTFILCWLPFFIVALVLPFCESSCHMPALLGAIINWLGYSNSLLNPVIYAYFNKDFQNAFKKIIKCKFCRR
In short: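 Rat forebrain P2 membranes: lysed in 5 mM Tris acetate pH 7.4, washed, preincubated 30 min at 30 °C. Incubated with [3H]-8-OH-DPAT and test drug, 30 °C, 20 min; filtered, scintillation counted.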

[5] = target: T1, Serotonin 2 (5-HT2) receptor; experiment: (§4) Compound was evaluated In vitro for its activity by binding to 5-hydroxytryptamine 2 receptor in the rat brain using [3H]ketanserin as radioligand.; format: tissue-based; in short: as §1
Rattus norvegicus [6] = experiment: Antipsychotic activity determined in vivo by inhibition of amphetamine induced locomotor behavior in rats by the po administration.; format: functional
In short: (§5)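 Male Sprague-Dawley rats (275–325 g, eight per group) habituated overnight in automated activity boxes, then dosed with test compound suspended in 90% saline/5% ethanol/5% Emulphor. d-Amphetamine sulfate 1.36 mg/kg given 1 h later. Floor quadrant crossings counted over 3 h. ANOVA with Dunnett's test; ED50 and 95% confidence limits by probit analysis of means converted to percent inhibition.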

Rattus norvegicus [7] = experiment: Antipsychotic activity determined in vivo by inhibition of amphetamine induced locomotor behavior in rats by the sc administration.; format: functional; in short: as §5
Rattus norvegicus [8] = experiment: Compound was evaluated for the inhibition of haloperidol induced catalepsy behavior in rats after sc administration.; format: functional; set-up: unit not given here
In short: (§6)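 Catalepsy was tested on a horizontal rod after 3 h. Test drug or vehicle was then given and catalepsy duration scored every 30 min for 2.5 h. One-way ANOVA with Dunnett's test over half-log dose multiples; MED was the lowest significant dose.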

[9] = target: T1, Serotonin 2 (5-HT2) receptor; experiment: as §4; format: tissue-based; remark: listed apart in the source
Rattus norvegicus [10] = experiment: Compound was evaluated for the inhibition of apomorphine induced stereotypy behavior in rats after ip administration.; format: functional; in short: as §3
Rattus norvegicus [11] = experiment: Compound was evaluated for the inhibition of apomorphine induced stereotypy behavior in rats after po administration.; format: functional; in short: as §3
Rattus norvegicus [12] = experiment: Compound was evaluated for the inhibition of haloperidol induced catalepsy behavior in rats after po administration.; format: functional; in short: as §6
Rattus norvegicus [13] = experiment: Compound was evaluated for inhibition of apomorphine induced stereotypy behavior in rats after sc administration.; format: functional; in short: as §3
[14] = target: Adrenergic receptor alpha; experiment: Compound was evaluated In vitro for its activity by binding to Alpha receptor in the rat brain using [3H]prazosin as radioligand.; format: tissue-based; in short: as §2
[15] = target: Adrenergic receptor alpha; experiment: Compound was evaluated In vitro for its activity by binding to Alpha adrenergic receptor in the rat brain using [3H]prazosin as radioligand.; format: tissue-based
Rattus norvegicus [16] = experiment: Compound was evaluated for the inhibition of haloperidol induced catalepsy behavior in rats after sc administration; Inactive; format: functional, organism-based

D(2) dopamine receptor, sequence (P61169 whole entry): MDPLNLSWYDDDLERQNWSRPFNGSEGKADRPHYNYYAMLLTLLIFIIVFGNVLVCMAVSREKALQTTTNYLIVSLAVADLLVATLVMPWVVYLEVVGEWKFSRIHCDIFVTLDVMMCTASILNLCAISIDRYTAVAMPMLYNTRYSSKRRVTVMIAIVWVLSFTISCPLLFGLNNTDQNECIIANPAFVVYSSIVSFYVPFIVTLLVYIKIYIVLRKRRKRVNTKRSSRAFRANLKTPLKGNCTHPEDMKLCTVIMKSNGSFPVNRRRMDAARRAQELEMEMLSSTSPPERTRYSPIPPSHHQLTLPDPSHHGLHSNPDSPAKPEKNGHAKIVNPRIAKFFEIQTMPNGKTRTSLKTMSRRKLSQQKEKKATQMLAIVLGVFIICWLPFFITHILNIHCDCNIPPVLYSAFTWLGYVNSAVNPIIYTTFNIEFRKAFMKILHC

Compound | IC50 [2] [nM] | pIC50 (D(2) dopamine receptor) | MED (Rattus norvegicus [3]) | pIC50 [4] | ED50 (Rattus norvegicus [7]) [mg/kg] | other results
c1ccc2c(N3CCNCC3)cccc2c1 | – | – | – | – | – | IC50 [1]: 62 nM
c1ccc2c(N3CCN(CCc4ccc(-c5csnn5)cc4)CC3)cccc2c1 | 105 | 7.08 | >10 | – | – | IC50 [1]: 237 nM
Oc1nc2ccc(CCN3CCN(c4cccc5ccccc45)CC3)cc2o1 | 45 | 7.36 | 10 | 8.21 | 1.6 | IC50 [5]: 10 nM; ED50 (Rattus norvegicus [6]): 40.5 mg/kg; MED (Rattus norvegicus [8]): >10
Nc1nc(-c2ccc(CCN3CCN(c4cccc5ccccc45)CC3)cc2)cs1 | 135 | 7.14 | – | 7.96 | – | IC50 [9]: 385 nM; ED50 (Rattus norvegicus [6]): 25.3 mg/kg; MED (Rattus norvegicus [10]): 10; MED (Rattus norvegicus [11]): 32; MED (Rattus norvegicus [12]): 3.2
O=C1Cc2cc(CCN3CCN(c4cccc5ccccc45)CC3)ccc2N1 | 24 | 7.42 | – | 8.31 | 1.21 | IC50 [9]: 20 nM; ED50 (Rattus norvegicus [6]): 13.3 mg/kg; MED (Rattus norvegicus [12]): 10; MED (Rattus norvegicus [8]): >10
Cc1sc(N)nc1-c1ccc(CCN2CCN(c3cccc4ccccc34)CC2)cc1 | 234 | 6.80 | – | – | > 10 | MED (Rattus norvegicus [13]): >3.2; MED (Rattus norvegicus [8]): >3.2
CNc1nc(-c2ccc(CCN3CCN(c4cccc5ccccc45)CC3)cc2)cs1 | – | 6.81 | >10 | – | – | IC50 [14]: 252 nM
Oc1nc2ccc(CCN3CCN(c4cccc5ccccc45)CC3)cc2s1 | – | – | >10 | 8.66 | – | IC50 [9]: 50 nM; IC50 [15]: 24 nM
CN1CCN(C2=Nc3cc(Cl)ccc3Nc3ccccc32)CC1 [CLOZAPINE] | – | – | – | – | 6.9 | MED (Rattus norvegicus [16]): inactive
O=C(CCCN1CCC(O)(c2ccc(Cl)cc2)CC1)c1ccc(F)cc1 [HALOPERIDOL] | – | – | 0.032 | – | – | MED (Rattus norvegicus [16]): inactive
CCN1C(=O)Cc2cc(CCN3CCN(c4cccc5ccccc45)CC3)ccc21 | 248 | 7.09 | – | 8.54 | – | –
CC1(C)C(=O)Nc2ccc(CCN3CCN(c4cccc5ccccc45)CC3)cc21 | 40 | 7.07 | – | 8.16 | – | IC50 [5]: 11.8 nM
Oc1nc(-c2ccc(CCN3CCN(c4cccc5ccccc45)CC3)cc2)cs1 | 65 | 7.10 | >17.8 | – | > 10 | IC50 [1]: 249 nM; MED (Rattus norvegicus [8]): 10
Cc1nc(-c2ccc(CCN3CCN(c4cccc5ccccc45)CC3)cc2)cs1 | 166 | 6.97 | >10 | – | – | –
